From ChEMBL document CHEMBL1148382, “Synthesis and structure-activity relationship for a novel class of potent and selective carbamoyl-triazole based inhibitors of hormone sensitive lipase” (J Med Chem, 2004) come the findings set out here.

In assay [1] the target is T1, Acetylcholinesterase (Homo sapiens, UniProt P22303). Description: Inhibitory concentration against acetylcholinesterase.
Another assay has as its target T2, Hormone-sensitive lipase (Homo sapiens, UniProt Q05469).
T2 sequence (Q05469 whole entry): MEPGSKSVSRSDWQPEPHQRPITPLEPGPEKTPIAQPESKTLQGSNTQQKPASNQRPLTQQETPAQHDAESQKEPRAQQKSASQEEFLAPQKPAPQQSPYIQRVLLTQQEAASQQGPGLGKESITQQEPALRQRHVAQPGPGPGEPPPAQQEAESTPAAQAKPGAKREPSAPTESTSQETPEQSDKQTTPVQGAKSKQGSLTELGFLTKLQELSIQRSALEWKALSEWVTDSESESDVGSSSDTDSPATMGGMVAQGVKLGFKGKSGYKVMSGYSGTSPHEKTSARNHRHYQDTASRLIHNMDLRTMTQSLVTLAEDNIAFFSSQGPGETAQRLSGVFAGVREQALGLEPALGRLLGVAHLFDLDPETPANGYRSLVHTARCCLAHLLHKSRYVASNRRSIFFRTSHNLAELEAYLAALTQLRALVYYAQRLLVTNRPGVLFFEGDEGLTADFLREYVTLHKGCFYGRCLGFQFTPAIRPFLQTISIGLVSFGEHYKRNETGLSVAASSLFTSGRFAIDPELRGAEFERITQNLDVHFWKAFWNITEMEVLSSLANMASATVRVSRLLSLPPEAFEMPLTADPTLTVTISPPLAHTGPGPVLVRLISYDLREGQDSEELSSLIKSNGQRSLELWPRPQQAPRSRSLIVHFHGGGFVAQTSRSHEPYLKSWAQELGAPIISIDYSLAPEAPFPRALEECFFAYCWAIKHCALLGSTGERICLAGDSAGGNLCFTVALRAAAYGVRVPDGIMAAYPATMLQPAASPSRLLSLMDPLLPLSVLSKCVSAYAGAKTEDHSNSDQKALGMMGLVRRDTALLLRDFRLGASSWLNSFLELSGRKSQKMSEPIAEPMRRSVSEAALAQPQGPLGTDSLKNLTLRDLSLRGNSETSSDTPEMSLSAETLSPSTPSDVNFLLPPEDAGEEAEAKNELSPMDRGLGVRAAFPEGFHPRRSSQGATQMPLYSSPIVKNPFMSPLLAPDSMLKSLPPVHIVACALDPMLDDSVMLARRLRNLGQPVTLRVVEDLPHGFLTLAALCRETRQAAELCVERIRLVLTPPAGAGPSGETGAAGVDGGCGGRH
As to the kind of experiment: Inhibition of hormone sensitive lipase (HSL).

For another assay, the target named is Cholinesterase (Homo sapiens, UniProt P06276). As to the kind of experiment: Inhibitory concentration against butyrylcholinesterase.
The target of assay [2] is T1, Acetylcholinesterase. Description: Inhibitory concentration against acetylcholinesterase; non classical inhibitor, maximum HSL inhibition of […]%.
In assay [3] the target is T3, Hepatic triacylglycerol lipase (Homo sapiens, UniProt P11150).
T3 sequence (P11150 whole entry): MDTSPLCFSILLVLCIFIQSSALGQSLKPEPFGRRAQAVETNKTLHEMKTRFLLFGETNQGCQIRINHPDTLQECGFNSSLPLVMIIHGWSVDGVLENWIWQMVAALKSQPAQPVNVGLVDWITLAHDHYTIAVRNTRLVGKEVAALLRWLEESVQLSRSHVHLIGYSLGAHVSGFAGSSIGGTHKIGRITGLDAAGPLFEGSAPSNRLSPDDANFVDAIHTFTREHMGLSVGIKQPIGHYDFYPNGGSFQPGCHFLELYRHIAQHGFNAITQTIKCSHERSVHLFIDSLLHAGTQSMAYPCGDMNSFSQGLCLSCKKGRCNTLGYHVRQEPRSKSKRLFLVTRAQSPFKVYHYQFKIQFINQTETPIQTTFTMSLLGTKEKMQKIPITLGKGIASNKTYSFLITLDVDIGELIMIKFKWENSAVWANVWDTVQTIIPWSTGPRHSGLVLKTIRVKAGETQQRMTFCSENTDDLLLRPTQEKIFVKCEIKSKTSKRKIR
Description: Compound was tested to inhibit hepatic lipase (HL). Summed up: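 Emulsion assay with a fluorochrome (NBD)-labeled triacylglyceride in phosphatidylcholine/phosphatidylinositol 3:1 micelles, diluted in PED-BSA buffer pH 7.0. HL (1 μg/mL) and inhibitor in DOC buffer (10 mM TRIS-HCl pH 8.5, 5 mM deoxycholate) preincubated 70 min at 25 °C, then added with NaCl and TRIS pH 8.5. Fluorescence (ex 450/em 545 nm) read at 0 and 120 min, 37 °C. Inhibitor top concentration 100 μM, six 5-fold dilutions, duplicates; sigmoidal variable-slope IC50 fit.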

Assay [4] has as its target T4, Pancreatic triacylglycerol lipase (Homo sapiens, UniProt P16233).
T4 sequence (P16233 whole entry): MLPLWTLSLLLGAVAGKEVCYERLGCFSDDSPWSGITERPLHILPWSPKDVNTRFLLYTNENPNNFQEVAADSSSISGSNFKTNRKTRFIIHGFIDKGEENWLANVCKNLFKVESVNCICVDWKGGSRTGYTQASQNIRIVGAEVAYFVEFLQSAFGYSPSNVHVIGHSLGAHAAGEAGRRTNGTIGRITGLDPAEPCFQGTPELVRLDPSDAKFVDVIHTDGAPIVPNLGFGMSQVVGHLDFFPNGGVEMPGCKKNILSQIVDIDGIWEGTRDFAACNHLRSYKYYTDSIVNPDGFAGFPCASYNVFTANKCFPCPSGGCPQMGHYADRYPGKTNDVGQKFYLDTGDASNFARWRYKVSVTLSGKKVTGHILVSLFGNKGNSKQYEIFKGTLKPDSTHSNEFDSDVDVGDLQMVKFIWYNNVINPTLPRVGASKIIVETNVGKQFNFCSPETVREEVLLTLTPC
Description: Compound was tested to inhibit pancreatic lipase (PL). The essentials:
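PL (1 μg/mL) plus colipase (5 μg/mL) preincubated with inhibitor 40 min at 25 °C. Then combined with TRIS buffer pH 8.0 (NaCl, 1 mM NaTDC) and labeled triacylglyceride emulsion prepared in TRIS pH 8.0 with 8 mM NaTDC, 0.3 M NaCl, 2 mM CaCl2. Fluorescence (ex 450/em 545 nm) read at 0 and 60 min, 37 °C. Six concentrations from 100 μM in 5-fold steps, duplicates; sigmoidal IC50 fit.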

Assay [5] has as its target Lipoprotein lipase (Bos taurus) (UniProt P11151). As to the kind of experiment: Compound was tested to inhibit lipoprotein lipase (LPL).

T1 sequence (P22303 whole entry): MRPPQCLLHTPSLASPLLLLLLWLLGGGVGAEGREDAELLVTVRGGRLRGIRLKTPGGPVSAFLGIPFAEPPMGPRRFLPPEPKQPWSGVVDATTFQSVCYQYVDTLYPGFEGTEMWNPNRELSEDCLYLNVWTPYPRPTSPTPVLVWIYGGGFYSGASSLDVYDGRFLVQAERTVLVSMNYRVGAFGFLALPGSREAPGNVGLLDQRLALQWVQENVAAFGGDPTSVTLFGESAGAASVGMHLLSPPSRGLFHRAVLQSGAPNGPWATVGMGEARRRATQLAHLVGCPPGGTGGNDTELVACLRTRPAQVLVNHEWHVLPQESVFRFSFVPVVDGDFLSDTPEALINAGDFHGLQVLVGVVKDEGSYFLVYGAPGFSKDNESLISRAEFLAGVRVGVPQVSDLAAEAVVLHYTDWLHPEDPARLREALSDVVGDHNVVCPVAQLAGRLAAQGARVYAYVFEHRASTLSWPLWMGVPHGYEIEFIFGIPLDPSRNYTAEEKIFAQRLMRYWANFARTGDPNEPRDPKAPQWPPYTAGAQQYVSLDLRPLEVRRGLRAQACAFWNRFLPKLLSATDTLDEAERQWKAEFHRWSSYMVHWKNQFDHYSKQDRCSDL
Lipoprotein lipase (Bos taurus), sequence (P11151 whole entry, looked up): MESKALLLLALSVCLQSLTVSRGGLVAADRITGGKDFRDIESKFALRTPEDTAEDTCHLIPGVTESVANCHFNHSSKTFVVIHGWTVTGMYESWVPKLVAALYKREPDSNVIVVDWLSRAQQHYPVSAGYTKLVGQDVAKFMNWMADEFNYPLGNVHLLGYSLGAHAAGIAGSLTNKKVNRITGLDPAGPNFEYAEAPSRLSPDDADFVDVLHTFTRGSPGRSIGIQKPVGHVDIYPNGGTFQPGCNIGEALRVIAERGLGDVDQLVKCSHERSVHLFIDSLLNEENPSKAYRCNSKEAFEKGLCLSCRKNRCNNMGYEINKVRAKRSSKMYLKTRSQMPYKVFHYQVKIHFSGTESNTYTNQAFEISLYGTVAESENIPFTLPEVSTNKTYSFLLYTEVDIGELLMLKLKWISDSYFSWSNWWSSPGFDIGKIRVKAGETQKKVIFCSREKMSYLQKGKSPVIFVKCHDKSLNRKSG
Cholinesterase, sequence (P06276 whole entry): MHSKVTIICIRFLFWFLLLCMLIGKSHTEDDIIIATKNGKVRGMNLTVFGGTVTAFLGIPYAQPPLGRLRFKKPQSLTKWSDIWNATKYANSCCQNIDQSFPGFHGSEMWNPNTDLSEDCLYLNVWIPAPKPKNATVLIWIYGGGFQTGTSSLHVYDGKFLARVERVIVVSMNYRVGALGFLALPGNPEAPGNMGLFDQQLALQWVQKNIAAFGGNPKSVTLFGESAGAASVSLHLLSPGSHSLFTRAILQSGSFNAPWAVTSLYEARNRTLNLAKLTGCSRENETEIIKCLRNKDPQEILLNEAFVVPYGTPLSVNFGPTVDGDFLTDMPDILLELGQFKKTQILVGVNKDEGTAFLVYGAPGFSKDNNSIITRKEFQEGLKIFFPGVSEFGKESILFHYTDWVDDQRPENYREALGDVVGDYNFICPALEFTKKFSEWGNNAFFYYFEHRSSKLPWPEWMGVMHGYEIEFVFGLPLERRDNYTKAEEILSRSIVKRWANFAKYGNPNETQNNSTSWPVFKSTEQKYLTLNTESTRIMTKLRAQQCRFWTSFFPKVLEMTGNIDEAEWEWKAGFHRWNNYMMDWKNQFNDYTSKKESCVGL

`CSc1nc(-c2ccc(Cl)cc2)nn1C(=O)N(C)c1ccccc1`: the results for the half-inhibitory concentration (IC50) at Acetylcholinesterase [1] and on Hormone-sensitive lipase were 1.4 µM and 0.16 µM, respectively.
Turning to `CSc1nc(-c2ccc(OC(F)(F)F)cc2)nn1C(=O)N(C)C`, the half-inhibitory concentration (IC50) was found to be 0.8 µM at Acetylcholinesterase [1], 0.2 µM against Cholinesterase and 0.1 µM at Hormone-sensitive lipase.
Taken in the same sequence, the figures for `CCCSc1nc(-c2ccc(Cl)cc2)nn1C(=O)N(C)C` were 0.3 µM, 0.1 µM and 0.06 µM.
Take `CSc1nc(-c2ccc(C)cc2)nn1C(=O)N(C)c1ccccc1`: the IC50 at Acetylcholinesterase [1] was 2.4 µM; against Hormone-sensitive lipase it was 0.1 µM.
For the molecule `CCCCCCSc1nc(-c2ccc(Cl)cc2)nn1C(=O)N1CCOCC1`, the IC50 at Acetylcholinesterase [1], at Cholinesterase and against Hormone-sensitive lipase was greater than 50 µM in each case.
For the molecule `CSc1nc(-c2ccc(Cl)cc2)nn1C(=O)N(C)C`, the IC50 against Acetylcholinesterase [1] is 0.1 µM; at Cholinesterase, less than 0.01 µM; against Hormone-sensitive lipase, 0.02 µM.
For `CSc1nc(-c2ccc(Cl)cc2)nn1C(=O)N1CCOCC1` the same measures were greater than 50 µM, 14 µM and 2 µM.
In the case of `CN(C(=O)n1nc(-c2ccc(Cl)cc2)nc1SCC1CC1)c1ccccc1`, the half-inhibitory concentration (IC50) result against Acetylcholinesterase [2] was “Non classical inhibitor”; at Hormone-sensitive lipase it was 0.062 µM.
For `CSc1nc(-c2ccc(-c3ccccc3)cc2)nn1C(=O)N(C)C`, the IC50 against Acetylcholinesterase [1] came to 0.56 µM; on Cholinesterase, 0.23 µM; against Hormone-sensitive lipase, 1.5 µM.
For `CSc1nc(-c2ccc(C)cc2)nn1C(=O)N(C)C` the same measures were 0.8 µM, 0.2 µM and 0.03 µM.
Regarding `Cc1c(C(C)C)c(=O)on1C(=O)N1CCC[C@H](C)C1`, the half-inhibitory concentration (IC50) at Acetylcholinesterase [1] was 17 µM; on Cholinesterase, greater than 50 µM; against Hormone-sensitive lipase it was 0.17 µM; in assay [3] it was greater than 50 µM; in assay [4], greater than 50 µM; in assay [5], greater than 50 µM.
Consider `COc1ccc(-c2nc(SC)n(C(=O)N(C)C)n2)cc1`, for which the IC50 at Acetylcholinesterase [1] worked out at 0.8 µM; on Cholinesterase, 0.41 µM; against Hormone-sensitive lipase, 0.9 µM.
As for `CCOc1nn(-c2cccc(OCc3ccccc3)c2)c(=O)o1`, the IC50 on Acetylcholinesterase [1] was 0.75 µM; on Cholinesterase it was 0.92 µM; at Hormone-sensitive lipase, 1.1 µM; in assay [3] it was 15 µM; in assay [4], greater than 10 µM; in assay [5] it was greater than 10 µM.
On to `CSc1nc(-c2ccc(OC(F)(F)F)cc2)nn1C(=O)N(C)c1ccccc1`, for which the half-maximal inhibitory concentration (IC50) is greater than 50 µM against Acetylcholinesterase [1]; greater than 50 µM on Cholinesterase; 0.25 µM against Hormone-sensitive lipase; greater than 50 µM in assay [3]; greater than 50 µM in assay [4]; greater than 50 µM in assay [5].
As to `O=C(N1CCCCC1)n1nc(-c2ccc(Cl)cc2)nc1SCC(F)(F)F`, the IC50 on Acetylcholinesterase [1] stood at 0.3 µM; on Cholinesterase, 1 µM; at Hormone-sensitive lipase, 0.4 µM.
With `CCCCCCSc1nc(-c2ccc(Cl)cc2)nn1C(=O)N1CCCCC1`, the IC50 at Acetylcholinesterase [1] is less than 0.01 µM; on Cholinesterase, greater than 50 µM; against Hormone-sensitive lipase, greater than 50 µM.
`COc1nn(-c2ccc(NC(=O)c3ccc(C(C)(C)C)cc3)cc2)c(=O)o1`: the IC50 is greater than 50 µM against Acetylcholinesterase [1]; greater than 50 µM on Cholinesterase; 0.023 µM on Hormone-sensitive lipase; 1.8 µM in assay [3]; greater than 10 µM in assay [4]; 0.2 µM in assay [5].
Turning to `CCCCCCSc1nc(-c2ccc(Cl)cc2)nn1C(=O)N(C)c1ccccc1`, the 50% inhibitory concentration (IC50) against Acetylcholinesterase [1] was greater than 50 µM; against Hormone-sensitive lipase it was 0.4 µM.
`CSc1nc(-c2ccc3ccccc3c2)nn1C(=O)N(C)C`: the IC50 is 0.05 µM at Acetylcholinesterase [1], 0.13 µM on Cholinesterase and 2 µM on Hormone-sensitive lipase.
For `CCSc1nc(-c2ccc(OC)cc2)nn1C(=O)N1CCOCC1` the same measures were greater than 50 µM, 4 µM and 9 µM.
`CCSc1nc(-c2ccc(OC)cc2)nn1C(=O)N(C)c1ccccc1`: the figures for the IC50 against Acetylcholinesterase [1] and on Hormone-sensitive lipase were 1.1 µM and 0.3 µM, respectively.
In the case of `O=C(N1CCOCC1)n1nc(-c2ccc(Cl)cc2)nc1SCC(F)(F)F`, the 50% inhibitory concentration (IC50) was greater than 50 µM on Acetylcholinesterase [1], greater than 50 µM against Cholinesterase and 9 µM against Hormone-sensitive lipase.
Turning to `CCCCCCSc1nc(-c2ccc(C)cc2)nn1C(=O)N(C)C`, the figures for the 50% inhibitory concentration (IC50) on Acetylcholinesterase [1], against Cholinesterase and on Hormone-sensitive lipase were 0.2 µM, 0.3 µM and greater than 50 µM, respectively.
For the molecule `CSc1nc(-c2ccc(Cl)cc2)nn1C(=O)N1CCCCC1`, the IC50 on Acetylcholinesterase [1] is 0.026 µM; against Cholinesterase it was 0.9 µM; against Hormone-sensitive lipase it was 0.1 µM.
For `CSc1nc(-c2ccc(C)cc2)nn1C(=O)N1CCOCC1` the same measures were greater than 50 µM, 2 µM and 4 µM.
For `O=C(N1CCCCC1)n1nc(-c2ccc(Cl)cc2)nc1SCC1CC1` the same measures were 0.1 µM, 0.9 µM and 0.2 µM.
For `CCSc1nc(-c2ccc(Cl)cc2)nn1C(=O)N(C)C` the same measures were 0.056 µM, 0.05 µM and 0.21 µM.
For `CN(C(=O)n1nc(-c2ccc(Cl)cc2)nc1SCC(F)(F)F)c1ccccc1`, the concentration for half-maximal inhibition (IC50) against Acetylcholinesterase [1] was greater than 50 µM; on Cholinesterase it was greater than 50 µM; at Hormone-sensitive lipase it was 0.17 µM; in assay [3] it was greater than 50 µM; in assay [4], greater than 50 µM; in assay [5], greater than 50 µM.
As to `CSc1nc(-c2ccc(C(F)(F)F)cc2)nn1C(=O)N(C)C`, the figures for the half-inhibitory concentration (IC50) against Acetylcholinesterase [1], against Cholinesterase and against Hormone-sensitive lipase were 0.5 µM, 0.1 µM and 0.1 µM, respectively.
As to `CSc1nc(/C=C/c2ccccc2)nn1C(=O)N(C)C`, the half-maximal inhibitory concentration (IC50) on Acetylcholinesterase [1] is less than 0.01 µM; on Cholinesterase it was 0.37 µM; against Hormone-sensitive lipase, greater than 50 µM.
Taken in the same sequence, the figures for `Cc1ccc(-c2nc(SCC(F)(F)F)n(C(=O)N(C)C)n2)cc1` were 0.2 µM, 0.46 µM and 0.6 µM.
For `CCCCCCSc1nc(-c2ccc(C)cc2)nn1C(=O)N(C)c1ccccc1`, the IC50 at Acetylcholinesterase [1] is greater than 50 µM; against Hormone-sensitive lipase, 0.7 µM.
